eIF4E 4G PPI – eIF4E/eIF4G interaction inhibition in translation initiation. P63073+Q04637. TR-FRET eIF4E-eIF4GI(517-606) binding, 2 h. inhibition, % at 21.7 µM. 220,000 compounds, 0.37% hits. AID 782
Target sequence (P63073 whole entry, looked up): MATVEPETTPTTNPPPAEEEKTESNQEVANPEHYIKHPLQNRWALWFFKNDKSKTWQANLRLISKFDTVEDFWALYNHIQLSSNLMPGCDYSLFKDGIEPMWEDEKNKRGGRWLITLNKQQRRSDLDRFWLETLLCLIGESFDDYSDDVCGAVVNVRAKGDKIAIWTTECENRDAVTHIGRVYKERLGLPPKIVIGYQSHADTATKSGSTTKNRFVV
Target sequence (Q04637 whole entry, looked up): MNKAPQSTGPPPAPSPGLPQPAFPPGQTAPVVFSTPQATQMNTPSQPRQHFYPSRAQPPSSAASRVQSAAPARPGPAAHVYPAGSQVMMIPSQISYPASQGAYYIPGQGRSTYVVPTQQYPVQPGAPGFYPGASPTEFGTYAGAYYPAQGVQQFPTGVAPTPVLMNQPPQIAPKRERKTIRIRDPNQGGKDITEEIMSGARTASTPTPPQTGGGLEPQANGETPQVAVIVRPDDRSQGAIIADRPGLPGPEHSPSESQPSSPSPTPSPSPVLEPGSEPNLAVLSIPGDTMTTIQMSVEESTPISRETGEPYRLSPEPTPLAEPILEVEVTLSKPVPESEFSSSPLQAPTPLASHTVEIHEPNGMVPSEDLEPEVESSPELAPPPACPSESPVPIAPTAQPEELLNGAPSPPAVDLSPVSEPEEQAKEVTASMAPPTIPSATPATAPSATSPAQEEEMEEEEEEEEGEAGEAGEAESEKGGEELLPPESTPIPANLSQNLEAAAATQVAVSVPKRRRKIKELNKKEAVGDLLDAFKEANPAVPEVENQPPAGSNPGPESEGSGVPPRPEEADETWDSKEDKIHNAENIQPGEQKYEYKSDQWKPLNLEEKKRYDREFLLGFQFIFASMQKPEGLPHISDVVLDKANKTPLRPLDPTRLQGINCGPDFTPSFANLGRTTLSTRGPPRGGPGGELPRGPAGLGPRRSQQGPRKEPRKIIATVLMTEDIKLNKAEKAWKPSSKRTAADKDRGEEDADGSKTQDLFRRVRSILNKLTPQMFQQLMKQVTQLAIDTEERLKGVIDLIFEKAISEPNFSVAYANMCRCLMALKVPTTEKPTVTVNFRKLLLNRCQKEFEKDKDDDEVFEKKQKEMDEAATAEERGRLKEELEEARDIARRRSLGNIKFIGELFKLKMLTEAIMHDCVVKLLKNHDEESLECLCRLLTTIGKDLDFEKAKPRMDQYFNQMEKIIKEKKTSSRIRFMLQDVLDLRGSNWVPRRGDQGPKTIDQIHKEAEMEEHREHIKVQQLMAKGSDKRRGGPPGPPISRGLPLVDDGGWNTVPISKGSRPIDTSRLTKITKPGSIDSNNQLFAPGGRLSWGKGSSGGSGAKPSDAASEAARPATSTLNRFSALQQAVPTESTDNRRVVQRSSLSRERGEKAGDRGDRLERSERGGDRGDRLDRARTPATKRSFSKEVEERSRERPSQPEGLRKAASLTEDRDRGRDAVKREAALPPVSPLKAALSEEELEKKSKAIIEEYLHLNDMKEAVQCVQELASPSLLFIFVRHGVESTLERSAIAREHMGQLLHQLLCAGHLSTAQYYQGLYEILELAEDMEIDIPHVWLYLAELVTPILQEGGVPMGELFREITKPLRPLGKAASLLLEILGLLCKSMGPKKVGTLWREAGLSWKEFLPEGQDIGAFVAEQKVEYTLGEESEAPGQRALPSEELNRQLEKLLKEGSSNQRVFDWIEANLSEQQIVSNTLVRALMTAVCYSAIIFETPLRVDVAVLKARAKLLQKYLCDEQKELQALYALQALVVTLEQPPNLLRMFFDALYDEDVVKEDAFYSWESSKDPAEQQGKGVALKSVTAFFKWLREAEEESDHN
p47phox inh – inhibitors of human p47phox binding; P14598; p47phox/p22phox peptide binding, fluorescence polarization, 2 h; inhibition, % at 24.7 µM; 220,000 compounds, 0.53% hits
Hck Nef HTS – inhibitors of human Hck kinase activated by Nef; 220,000 compounds, 0.68% hits; inhibition, % at 20 µM; Recombinant Hck-YEEI plus Nef, Z-Lyte FRET kinase assay;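 active means Hck-Nef kinase inhibition above about 50%, limit read from the data; inactive means inhibition below that limit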
14-3-3 Bad inh – disrupts binding of bovine 14-3-3 zeta to phospho-Bad peptide. P63103. TR-FRET 14-3-3zeta/Dy647-pBad peptide displacement, 1 h. inhibition, % at 21.7 µM. 220,000 compounds, 0.71% hits. AID 781;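 active means inhibition above about 70%, limit read from the data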
Diaph act CS – counter-screen for diaphorase-based assays: diaphorase activators and chemical reducers; Diaphorase/resazurin coupled assay, resorufin fluorescence, 16 min; hits give high values; 1 = vehicle wells, 0 = NADH-free wells; activation factor at 20 µM; 190,000 compounds, 0.005% hits;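 active means diaphorase activity raised at least twofold by the compound at 20 µM; inactive means activation factor below 2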
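Material: purified diaphorase enzyme from Clostridium kluyveri; Also added: 0.114 mM NADH and 0.1 mM resazurin, final amounts; Doses: single compound dose of 20 µM, 1% DMSO final; Times: 16 min enzyme reaction, ambient temperature; Detection: resorufin fluorescence, excitation 544 nm, emission 590 nm; Measure: increased resorufin signal from activators or reducing compounds.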
Each line names hits and unclear results; the compound was inactive in the other large screens; [ ] = dose if it differs, or a comment. Compounds with a hit are over-represented: about 2% of the library has one in this group of screens.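 How the source made its calls, unless noted: active means inhibition above about 30% (limit read from the data); inactive means the rest.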

NC(=O)C1CCN(C(=O)COc2ccc(Nc3ccccc3)cc2)CC1	eIF4E 4G PPI 96 (no result: Diaph act CS)
COc1cc2nc(Cl)nc(N3CCCCC3)c2cc1OC	none
O=C(NCC1CCCO1)c1ccc2c(=O)n(Cc3cccc(Br)c3)c(=S)[nH]c2c1 (configuration not stated)	none
CC(=O)N/N=C(\N)c1nonc1N	none (no result: Diaph act CS)
C=CCn1c(SCC#N)nnc1-c1ccc2ncccc2c1	eIF4E 4G PPI 97.6 (no result: Diaph act CS)
Cc1[nH]n(-c2ccccc2)c(=O)c1C=Nc1ccc(S(=O)(=O)N=C(N)N)cc1	none (no result: Diaph act CS)
COc1ccc(-c2nc3n(c(=O)c2C#N)CCS3)cc1	none
CCOC(=O)CN(C(=O)COc1ccc2c(C)cc(=O)oc2c1)c1ccc(OCC)cc1	none
CC1(OC(=O)CCc2ccccc2)C(=O)C=C2C=C(c3ccsc3)OC=C2C1=O (configuration not stated)	Hck Nef HTS 71 (no result: Diaph act CS)
O=S(=O)([O-])CCC[n+]1c(SCCCS(=O)(=O)O)sc2ccc(Cl)cc21	14-3-3 Bad inh 92[fluorescence artefact?]
O=c1c2ccccc2nc(/C=C/c2ccc([N+](=O)[O-])o2)n1CCCO	p47phox inh 35
CCOc1ccc(OCC)c(S(=O)(=O)NCc2ccc3c(c2)OCO3)c1	p47phox inh 65.7
O=C(O)c1ccccc1C(=O)NC1CCCCNC1=O (configuration not stated)	none (no result: Diaph act CS)
COc1ccc2cc3c(N)nn(C(=O)c4ccccc4[N+](=O)[O-])c3nc2c1	none
Cc1ccc(CCN2CC(C(=O)NCCCN(C)Cc3ccccc3)CC2=O)cc1 (configuration not stated)	none
COc1ccc(N2C(=O)CCC(C(=O)NCc3cccnc3)C2c2ccc(OC)c(OC)c2)cc1 (configuration not stated)	p47phox inh 199.6
CN1C2=CC=CC=CC2=[N+](C)C12C=CC(=[N+]([O-])[O-])C=C2[N+](=O)[O-] (configuration not stated)	none
Fc1cccc(NCc2cn3ccccc3n2)c1	none
C=CCn1c(SC)nnc1-c1ccc2ncccc2c1	none (no result: Diaph act CS)
CCOc1ccc(N(CC(=O)N2CCN(c3ccccc3)CC2)S(=O)(=O)c2c(C)noc2C)cc1	p47phox inh 42.8
C#CCOCCOCCOCCNc1nc(N2CCN(C(=O)[C@H](Cc3ccc(O)cc3)n3cc([C@@H](N)C(C)CC)nn3)CC2)nc(N2CCN(C(=O)[C@H](Cc3cc4ccccc4[nH]3)n3cc([C@@H](N)Cc4ccc(O)cc4)nn3)CC2)n1 (some centres not stated)	p47phox inh 33 (no result: Diaph act CS)
CC(C)n1cc(CN2CCCC(CO)(Cc3cccc(Cl)c3)C2)cn1 (configuration not stated)	none
Cc1ccccc1NC(=O)c1ccc(Cn2cc([N+](=O)[O-])cn2)o1	none
C/C(=N\Nc1cc(C)nc(NCc2ccccc2)n1)c1ccc([N+](=O)[O-])cc1	none (no result: Diaph act CS)
COc1ccc(OC)c(CNc2ccc(F)c(Cl)c2)c1	14-3-3 Bad inh 79.4
COC(=O)c1ccc(C2c3c(oc4ccc(Cl)cc4c3=O)C(=O)N2CCN2CCOCC2)cc1 (configuration not stated)	none (no result: Diaph act CS)
CCCCn1nc(C(=O)Nc2cc(S(=O)(=O)N(C)C)ccc2C)c2ccccc2c1=O	none (no result: Diaph act CS)
CC(=O)Nc1cc(C(=O)OC(C(=O)c2ccccc2)c2ccccc2)ccc1C (configuration not stated)	p47phox inh 49.1
OCCN(Cc1ccccc1)Cc1ccc(Cl)cc1Cl	14-3-3 Bad inh 87
CC(C)n1c(=N)c(C(=O)NCCc2ccccc2)cc2c(=O)n3ccccc3nc21	Hck Nef HTS 138
CCOc1ccc(NC(=O)CN2C(=O)/C(=C3\SC(=S)N(C4CCS(=O)(=O)C4)C3=O)c3ccccc32)cc1 (configuration not stated)	p47phox inh 63.0, Hck Nef HTS 74.3 (no result: Diaph act CS)
O=S(=O)(c1ccc(-c2nnc(SCc3ccccc3)o2)cc1)N1CCCC1	p47phox inh 42.1
CCOc1cc(N2CCOCC2)c(OCC)cc1NC1=NCCCCC1	p47phox inh 60
N#Cc1c(-c2ccco2)c2c([nH]c1=S)CCCC2	none (no result: Hck Nef HTS)
CN(CCCC[C@H](CNCc1ccc(-c2ccccc2)cc1)N1C[C@H](c2ccccc2)N(CCc2ccc(Cl)c(Cl)c2)C(=O)C1=O)Cc1ccc(-c2ccccc2)cc1	p47phox inh 51 (no result: Diaph act CS)
Cn1c(CC(=O)Nc2ccc(Cl)c(Cl)c2)nnc1SCC(=O)NCc1ccccc1	none
O=C(CC1C(=O)NCCN1Cc1ccc(F)cc1)NCCCn1cccn1 (configuration not stated)	none (no result: Diaph act CS)
CCOc1ccc(-c2nnn(CC(=O)Nc3ccccc3OC)n2)cc1OCC	p47phox inh 31
COc1ccc(C(=O)NN/C(=N/S(=O)(=O)c2ccc(C)cc2)c2ccccc2)cc1	none (no result: Diaph act CS)
Cc1ccsc1/C=N/NC(=O)C1C(=O)NCC1c1ccccc1 (configuration not stated)	none (no result: Diaph act CS)
COC(=O)c1cc2c(=O)n3ccccc3nc2n(C(C)C)c1=N	Hck Nef HTS active (no result: eIF4E 4G PPI, p47phox inh, 14-3-3 Bad inh, Diaph act CS)
Cc1cnc(NC(=O)c2ccc(OCC3CCCO3)cc2)s1 (configuration not stated)	Hck Nef HTS 59
COc1ccc(CN2C=C3C(=O)C(C)(OC(=O)C4CCCC4)C(=O)C=C3C=C2c2ccsc2)cc1 (configuration not stated)	none (no result: Diaph act CS)
Cc1ccc2nc(=O)c(NNc3ccccc3)cnc2c1	Hck Nef HTS 94
COc1ccc(C(=O)O)cc1S(=O)(=O)NCCc1ccccn1	none (no result: Diaph act CS)
Cc1cc(=O)oc2c(CN(C)Cc3ccccc3)c(O)ccc12	Hck Nef HTS 58
CCOC(=O)C1=C(c2ccccc2)NC(N)=NC1c1ccc(OCc2ccc(Cl)cc2)c(OC)c1 (configuration not stated)	eIF4E 4G PPI 37, p47phox inh 71, 14-3-3 Bad inh 94 (no result: Diaph act CS)
CN1C(=O)CS/C1=N\NC(=O)COc1cccc2cccnc12	none (no result: Diaph act CS)
CCn1c(SCC(=O)Nc2ccc(C(C)=O)cc2)nc2nc3c(cc2c1=O)CCCC3	eIF4E 4G PPI 51
C=CCSc1nc(-c2ccc(OC)cc2)c(C#N)c(=O)n1CC=C	eIF4E 4G PPI 89
Cc1cc(C)n(-c2nc3ccccc3s2)n1	none
Cn1ccnc1C(O)(c1ccccc1)c1nccn1C	p47phox inh 48.4 (no result: Diaph act CS)
Cc1cccc(NC2=CC(=O)OC(C)C2)c1 (configuration not stated)	14-3-3 Bad inh 80.8
O=C(NC(=S)Nc1ccc2oc(-c3cccnc3)nc2c1)c1cccc(Cl)c1	14-3-3 Bad inh 81
CC(C)Cn1nc(NC(=O)C2CCCO2)c2cc3ccccc3nc21 (configuration not stated)	none (no result: eIF4E 4G PPI, p47phox inh, 14-3-3 Bad inh)
Cc1ccc(C(=O)COC(=O)c2ccc3c(c2)C(=O)N(c2cccc4ncccc24)C3=O)cc1C	p47phox inh 73
Nc1nnc(CC(=O)N2CCCCC2)s1	eIF4E 4G PPI 45.9
Cc1cccn2c(=O)c3cc(C(=O)NCc4cccnc4)c(=N)n(C(C)C)c3nc12	Hck Nef HTS 161
Cc1cc(C)n2nc(C(=O)NNC(=O)c3ccc(Cl)cc3)nc2n1	p47phox inh 36.1 (no result: Diaph act CS)
Cc1cccn2c(=O)c(/C=N/O)c(NCc3ccccc3)nc12	none (no result: Diaph act CS)
Cc1cc(C)n2nc(C(=O)N/N=C/c3ccc(Cl)cc3)nc2n1	none
N#CC(C#N)=C1C=C2C=C(N3CCCCC3)CCC2CC1 (configuration not stated)	p47phox inh 113
O=C(c1cccs1)N1CCC(Cc2ccccc2)CC1	none
CCOC(=O)c1c(C)[nH]c(C(=O)OCCOc2ccc(Cl)cc2)c1C	none
CC1(C)NC(=O)N(CC(O)COC2CCCCC2)C1=O (configuration not stated)	p47phox inh 41
Cc1ccc(NC(=S)NNC(=O)c2ccccc2O)c(C)c1	none
Nc1c(C(=O)O)sc2nc3c(cc12)CCCC3	none (no result: Diaph act CS)
O=C(Nc1nc2ccccc2s1)c1ccc(Cl)s1	none
Oc1cc(NCc2cccnc2)ccc1-c1nc2ccccc2o1	none
